≈ marks a conversion by molar mass, not a printed value.
Experiments:
[1] = target: Serine/threonine-protein kinase Chk1 (Homo sapiens) (UniProt O14757); test: Inhibition of CHEK1 at 10 uM
[2] = target: Mitogen-activated protein kinase 14 (Homo sapiens) (UniProt Q16539); test: Inhibition of MAPK14 at 10 uM
[3] = target: Ribosomal protein S6 kinase beta-1 (Homo sapiens, UniProt P23443); test: Inhibition of S6K1
[4] = target: cAMP-dependent protein kinase catalytic subunit alpha (Homo sapiens) (UniProt P17612); test: Inhibition of PRKACA at 1 uM
[5] = target: Mitogen-activated protein kinase 1 (Homo sapiens) (UniProt P28482); test: Inhibition of MAPK1 at 1 uM
[6] = target: Cyclin-dependent kinase 2 (Homo sapiens) (UniProt P24941); test: Inhibition of CDK2 at 1 uM
[7] = target: Proto-oncogene tyrosine-protein kinase Src (Homo sapiens) (UniProt P12931); test: Inhibition of SRC at 1 uM
[8] = target: Hepatocyte growth factor receptor (Homo sapiens) (UniProt P08581); test: Inhibition of MET at 1 uM
[9] = target: Tyrosine-protein kinase JAK3 (Homo sapiens) (UniProt P52333); test: Inhibition of JAK3 at 1 uM
[10] = target: Serine/threonine-protein kinase Sgk1 (Homo sapiens) (UniProt O00141); test: Inhibition of SGK1 at 10 uM
[11] = target: Serine/threonine-protein kinase TAO3 (Homo sapiens) (UniProt Q9H2K8); test: Inhibition of TAOK3 at 1 uM
[12] = Half life in human liver microsomes at 1 uM by LC/MS/MS analysis; format: ADME, Microsome
In short: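 Test compound incubated with human liver microsomes to measure Phase I metabolic stability. Remaining compound quantified by LC/MS/MS, and stability reported as half-life (T1/2) in minutes.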

[13] = target: Serine/threonine-protein kinase pim-2 (Homo sapiens) (UniProt Q9P1W9); test: Inhibition of PIM2 at 1 uM
[14] = target: Aurora kinase A (Homo sapiens) (UniProt O14965); test: Inhibition of aurora A at 1 uM
[15] = target: Tyrosine-protein kinase BTK (Homo sapiens) (UniProt Q06187); test: Inhibition of BTK at 1 uM
[16] = target: Dual specificity protein kinase CLK1 (Homo sapiens) (UniProt P49759); test: Inhibition of CLK1 at 10 uM
[17] = target: Glycogen synthase kinase-3 beta (Homo sapiens) (UniProt P49841); test: Inhibition of GSK3b at 10 uM
[18] = target: Serine/threonine-protein kinase MARK1 (Homo sapiens) (UniProt Q9P0L2); test: Inhibition of MARK1 at 10 uM
[19] = target: RAC-alpha serine/threonine-protein kinase (Homo sapiens) (UniProt P31749); test: Inhibition of AKT1 at 10 uM
[20] = target: Inhibitor of nuclear factor kappa-B kinase subunit epsilon (Homo sapiens) (UniProt Q14164); test: Inhibition of IKBKE at 1 uM
[21] = target: Serine/threonine-protein kinase MARK1 (Homo sapiens) (UniProt Q9P0L2); test: Inhibition of MARK1 at 1 uM
[22] = target: Tyrosine-protein kinase ABL1 (Homo sapiens) (UniProt P00519); test: Inhibition of ABL1 at 10 uM
[23] = target: Aurora kinase A (Homo sapiens) (UniProt O14965); test: Inhibition of aurora A at 10 uM
[24] = target: Casein kinase II subunit alpha (Homo sapiens) (UniProt P68400); test: Inhibition of CSNK2A1 at 10 uM
[25] = target: Ephrin type-A receptor 2 (Homo sapiens) (UniProt P29317); test: Inhibition of EPHA2 at 10 uM
[26] = target: cAMP-dependent protein kinase catalytic subunit alpha (Homo sapiens) (UniProt P17612); test: Inhibition of PRKACA at 10 uM
[27] = target: Tyrosine-protein kinase BTK (Homo sapiens) (UniProt Q06187); test: Inhibition of BTK at 10 uM
[28] = target: Dual specificity protein kinase CLK1 (Homo sapiens) (UniProt P49759); test: Inhibition of CLK1 at 1 uM
[29] = target: Serine/threonine-protein kinase 3 (Homo sapiens) (UniProt Q13188); test: Inhibition of STK3 at 10 uM
[30] = target: Calcium/calmodulin-dependent protein kinase type 1 (Homo sapiens) (UniProt Q14012); test: Inhibition of CAMK1 at 1 uM
CYP2C9 = CYP2C9 (Homo sapiens, UniProt P11712); test: Inhibition of CYP2C9 at 3 uM by LC/MS/MS analysis; format: ADME
CYP3A4 = CYP3A4 (Homo sapiens, UniProt P08684); test: Inhibition of CYP3A4 at 3 uM by LC/MS/MS analysis; format: ADME
[31] = target: High affinity nerve growth factor receptor (Homo sapiens) (UniProt P04629); test: Inhibition of NTRK1 at 1 uM
[32] = target: Inhibitor of nuclear factor kappa-B kinase subunit beta (Homo sapiens) (UniProt O14920); test: Inhibition of IKBKB at 10 uM
[33] = target: Protein kinase C zeta type (Homo sapiens) (UniProt Q05513); test: Inhibition of PRKCZ at 1 uM
[34] = target: Cyclin-dependent kinase 2 (Homo sapiens) (UniProt P24941); test: Inhibition of CDK2 at 10 uM
[35] = target: Serine/threonine-protein kinase Chk1 (Homo sapiens) (UniProt O14757); test: Inhibition of CHEK1 at 1 uM
[36] = target: Calcium/calmodulin-dependent protein kinase type 1 (Homo sapiens) (UniProt Q14012); test: Inhibition of CAMK1 at 10 uM
CYP2D6 = CYP2D6 (Homo sapiens, UniProt P10635); test: Inhibition of CYP2D6 at 3 uM by LC/MS/MS analysis; format: ADME
[37] = Kinetic solubility of the compound in 50 mM phosphate buffer at pH 6.5; format: physicochemical
[38] = target: Protein kinase C zeta type (Homo sapiens) (UniProt Q05513); test: Inhibition of PRKCZ at 10 uM
[39] = target: Mitogen-activated protein kinase kinase kinase 9 (Homo sapiens) (UniProt P80192); test: Inhibition of MAP3K9 at 10 uM
[40] = target: Serine/threonine-protein kinase Nek2 (Homo sapiens) (UniProt P51955); test: Inhibition of NEK2 at 1 uM
[41] = target: Serine/threonine-protein kinase PAK 4 (Homo sapiens) (UniProt O96013); test: Inhibition of PAK4 at 1 uM
[42] = target: RAC-alpha serine/threonine-protein kinase (Homo sapiens) (UniProt P31749); test: Inhibition of AKT1 at 1 uM
[43] = target: Vascular endothelial growth factor receptor 2 (Homo sapiens) (UniProt P35968); test: Inhibition of KDR at 1 uM
[44] = target: Serine/threonine-protein kinase 3 (Homo sapiens) (UniProt Q13188); test: Inhibition of STK3 at 1 uM
[45] = target: Glycogen synthase kinase-3 beta (Homo sapiens) (UniProt P49841); test: Inhibition of GSK3b at 1 uM
[46] = target: MAP kinase-activated protein kinase 2 (Homo sapiens) (UniProt P49137); test: Inhibition of MAPKAPK2 at 1 uM
[47] = target: Epidermal growth factor receptor (Homo sapiens) (UniProt P00533); test: Inhibition of EGFR at 1 uM
[48] = target: MAP kinase-activated protein kinase 2 (Homo sapiens) (UniProt P49137); test: Inhibition of MAPKAPK2 at 10 uM
[49] = target: Epidermal growth factor receptor (Homo sapiens) (UniProt P00533); test: Inhibition of EGFR at 10 uM
[50] = target: Casein kinase I isoform delta (Homo sapiens) (UniProt P48730); test: Inhibition of CSNK1D at 10 uM
[51] = target: Rho-associated protein kinase 1 (Homo sapiens) (UniProt Q13464); test: Inhibition of ROCK1 at 10 uM

Serine/threonine-protein kinase 3 (Homo sapiens), sequence (Q13188 whole entry): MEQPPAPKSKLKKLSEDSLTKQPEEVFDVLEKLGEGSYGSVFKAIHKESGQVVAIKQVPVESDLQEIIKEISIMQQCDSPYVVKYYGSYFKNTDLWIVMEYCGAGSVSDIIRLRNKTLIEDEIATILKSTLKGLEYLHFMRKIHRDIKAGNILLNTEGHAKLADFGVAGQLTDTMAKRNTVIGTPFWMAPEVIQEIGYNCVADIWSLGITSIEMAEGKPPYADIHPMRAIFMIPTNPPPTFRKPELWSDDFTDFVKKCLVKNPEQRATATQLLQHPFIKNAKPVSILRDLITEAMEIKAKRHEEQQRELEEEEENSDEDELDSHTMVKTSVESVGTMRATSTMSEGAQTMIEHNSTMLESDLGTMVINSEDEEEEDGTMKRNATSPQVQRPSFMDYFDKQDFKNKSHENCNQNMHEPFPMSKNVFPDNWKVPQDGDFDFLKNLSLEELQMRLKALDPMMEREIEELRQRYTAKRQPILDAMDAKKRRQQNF
Serine/threonine-protein kinase Chk1 (Homo sapiens), sequence (O14757 whole entry): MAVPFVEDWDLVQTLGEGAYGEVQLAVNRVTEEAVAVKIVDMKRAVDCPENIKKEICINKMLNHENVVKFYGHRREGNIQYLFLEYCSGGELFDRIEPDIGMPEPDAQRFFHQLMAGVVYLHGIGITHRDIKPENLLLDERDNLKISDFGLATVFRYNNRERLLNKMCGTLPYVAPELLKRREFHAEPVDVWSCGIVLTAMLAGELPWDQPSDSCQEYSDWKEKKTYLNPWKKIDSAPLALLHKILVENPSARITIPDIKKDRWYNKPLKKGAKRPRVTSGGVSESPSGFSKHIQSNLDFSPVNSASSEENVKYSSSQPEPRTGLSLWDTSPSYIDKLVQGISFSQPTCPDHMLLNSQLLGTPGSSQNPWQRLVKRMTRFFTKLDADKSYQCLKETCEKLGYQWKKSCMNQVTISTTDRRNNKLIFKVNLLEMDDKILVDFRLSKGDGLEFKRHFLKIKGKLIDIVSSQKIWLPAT
Serine/threonine-protein kinase MARK1 (Homo sapiens), sequence (Q9P0L2 whole entry, looked up): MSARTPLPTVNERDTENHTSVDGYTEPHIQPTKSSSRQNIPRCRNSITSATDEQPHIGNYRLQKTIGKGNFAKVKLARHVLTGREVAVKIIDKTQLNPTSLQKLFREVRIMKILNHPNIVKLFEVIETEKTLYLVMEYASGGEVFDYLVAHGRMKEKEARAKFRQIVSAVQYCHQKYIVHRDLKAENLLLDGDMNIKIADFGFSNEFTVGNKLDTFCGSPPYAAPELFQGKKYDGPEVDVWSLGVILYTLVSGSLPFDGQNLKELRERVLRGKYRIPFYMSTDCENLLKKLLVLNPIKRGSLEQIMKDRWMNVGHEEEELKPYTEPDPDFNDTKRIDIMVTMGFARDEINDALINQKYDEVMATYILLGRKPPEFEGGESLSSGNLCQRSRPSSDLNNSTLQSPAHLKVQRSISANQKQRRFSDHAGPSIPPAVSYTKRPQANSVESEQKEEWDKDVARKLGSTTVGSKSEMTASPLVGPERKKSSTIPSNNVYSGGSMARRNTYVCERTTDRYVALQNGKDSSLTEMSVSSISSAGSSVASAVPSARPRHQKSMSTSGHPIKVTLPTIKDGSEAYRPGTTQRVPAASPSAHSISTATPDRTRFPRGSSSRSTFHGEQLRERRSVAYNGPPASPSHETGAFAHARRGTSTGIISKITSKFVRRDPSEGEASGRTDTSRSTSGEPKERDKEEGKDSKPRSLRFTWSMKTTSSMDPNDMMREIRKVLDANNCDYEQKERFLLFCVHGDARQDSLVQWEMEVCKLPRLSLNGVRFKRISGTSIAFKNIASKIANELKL
Glycogen synthase kinase-3 beta (Homo sapiens), sequence (P49841 whole entry, looked up): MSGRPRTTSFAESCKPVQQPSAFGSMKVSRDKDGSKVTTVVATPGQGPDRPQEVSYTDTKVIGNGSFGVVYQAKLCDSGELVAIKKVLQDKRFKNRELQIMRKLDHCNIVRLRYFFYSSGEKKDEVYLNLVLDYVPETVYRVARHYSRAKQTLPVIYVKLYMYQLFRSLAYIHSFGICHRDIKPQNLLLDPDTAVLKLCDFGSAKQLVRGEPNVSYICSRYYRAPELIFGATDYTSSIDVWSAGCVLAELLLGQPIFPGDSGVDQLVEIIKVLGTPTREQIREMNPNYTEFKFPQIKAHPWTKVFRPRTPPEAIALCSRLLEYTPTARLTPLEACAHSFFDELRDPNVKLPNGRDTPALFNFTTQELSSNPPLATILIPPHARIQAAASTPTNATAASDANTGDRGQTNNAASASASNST
MAP kinase-activated protein kinase 2 (Homo sapiens), sequence (P49137 whole entry, looked up): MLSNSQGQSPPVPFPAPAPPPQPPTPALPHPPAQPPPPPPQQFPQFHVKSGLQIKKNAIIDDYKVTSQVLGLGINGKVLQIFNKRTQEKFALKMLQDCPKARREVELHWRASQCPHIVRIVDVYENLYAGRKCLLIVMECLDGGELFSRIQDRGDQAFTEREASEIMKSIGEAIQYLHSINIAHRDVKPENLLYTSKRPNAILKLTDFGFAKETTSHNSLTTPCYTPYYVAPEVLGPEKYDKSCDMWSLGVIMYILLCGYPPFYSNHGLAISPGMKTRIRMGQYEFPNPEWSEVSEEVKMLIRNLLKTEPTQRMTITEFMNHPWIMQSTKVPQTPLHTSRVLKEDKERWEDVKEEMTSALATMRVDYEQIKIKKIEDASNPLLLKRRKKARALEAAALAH
Tyrosine-protein kinase BTK (Homo sapiens), sequence (Q06187 whole entry): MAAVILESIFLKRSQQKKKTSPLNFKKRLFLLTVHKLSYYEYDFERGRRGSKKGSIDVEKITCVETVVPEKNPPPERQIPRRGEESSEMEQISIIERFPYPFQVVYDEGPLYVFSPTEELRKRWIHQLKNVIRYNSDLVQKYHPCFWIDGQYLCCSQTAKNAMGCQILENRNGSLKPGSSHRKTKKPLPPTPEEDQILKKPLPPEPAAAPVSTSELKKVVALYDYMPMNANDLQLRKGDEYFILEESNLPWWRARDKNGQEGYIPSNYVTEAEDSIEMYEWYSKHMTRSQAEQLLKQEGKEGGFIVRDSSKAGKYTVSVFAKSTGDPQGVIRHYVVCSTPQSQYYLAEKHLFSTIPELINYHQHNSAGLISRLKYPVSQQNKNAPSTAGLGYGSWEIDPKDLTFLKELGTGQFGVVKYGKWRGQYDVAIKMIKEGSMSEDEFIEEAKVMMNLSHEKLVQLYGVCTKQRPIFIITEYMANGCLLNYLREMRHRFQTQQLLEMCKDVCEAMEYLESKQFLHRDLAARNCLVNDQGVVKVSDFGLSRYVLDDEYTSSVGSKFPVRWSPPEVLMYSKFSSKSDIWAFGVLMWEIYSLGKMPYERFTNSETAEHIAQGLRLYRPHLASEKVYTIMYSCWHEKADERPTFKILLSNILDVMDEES
Aurora kinase A (Homo sapiens), sequence (O14965 whole entry): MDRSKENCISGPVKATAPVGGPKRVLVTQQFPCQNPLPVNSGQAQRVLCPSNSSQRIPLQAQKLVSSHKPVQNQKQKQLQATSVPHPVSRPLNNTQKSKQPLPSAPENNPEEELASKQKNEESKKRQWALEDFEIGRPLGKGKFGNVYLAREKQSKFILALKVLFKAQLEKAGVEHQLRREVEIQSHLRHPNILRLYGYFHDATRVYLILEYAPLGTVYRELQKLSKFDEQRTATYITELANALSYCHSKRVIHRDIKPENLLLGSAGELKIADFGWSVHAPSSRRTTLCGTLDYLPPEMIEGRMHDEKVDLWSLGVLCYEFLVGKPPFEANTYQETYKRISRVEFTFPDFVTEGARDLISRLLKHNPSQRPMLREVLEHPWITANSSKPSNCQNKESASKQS
Epidermal growth factor receptor (Homo sapiens), sequence (P00533 whole entry, canonical isoform): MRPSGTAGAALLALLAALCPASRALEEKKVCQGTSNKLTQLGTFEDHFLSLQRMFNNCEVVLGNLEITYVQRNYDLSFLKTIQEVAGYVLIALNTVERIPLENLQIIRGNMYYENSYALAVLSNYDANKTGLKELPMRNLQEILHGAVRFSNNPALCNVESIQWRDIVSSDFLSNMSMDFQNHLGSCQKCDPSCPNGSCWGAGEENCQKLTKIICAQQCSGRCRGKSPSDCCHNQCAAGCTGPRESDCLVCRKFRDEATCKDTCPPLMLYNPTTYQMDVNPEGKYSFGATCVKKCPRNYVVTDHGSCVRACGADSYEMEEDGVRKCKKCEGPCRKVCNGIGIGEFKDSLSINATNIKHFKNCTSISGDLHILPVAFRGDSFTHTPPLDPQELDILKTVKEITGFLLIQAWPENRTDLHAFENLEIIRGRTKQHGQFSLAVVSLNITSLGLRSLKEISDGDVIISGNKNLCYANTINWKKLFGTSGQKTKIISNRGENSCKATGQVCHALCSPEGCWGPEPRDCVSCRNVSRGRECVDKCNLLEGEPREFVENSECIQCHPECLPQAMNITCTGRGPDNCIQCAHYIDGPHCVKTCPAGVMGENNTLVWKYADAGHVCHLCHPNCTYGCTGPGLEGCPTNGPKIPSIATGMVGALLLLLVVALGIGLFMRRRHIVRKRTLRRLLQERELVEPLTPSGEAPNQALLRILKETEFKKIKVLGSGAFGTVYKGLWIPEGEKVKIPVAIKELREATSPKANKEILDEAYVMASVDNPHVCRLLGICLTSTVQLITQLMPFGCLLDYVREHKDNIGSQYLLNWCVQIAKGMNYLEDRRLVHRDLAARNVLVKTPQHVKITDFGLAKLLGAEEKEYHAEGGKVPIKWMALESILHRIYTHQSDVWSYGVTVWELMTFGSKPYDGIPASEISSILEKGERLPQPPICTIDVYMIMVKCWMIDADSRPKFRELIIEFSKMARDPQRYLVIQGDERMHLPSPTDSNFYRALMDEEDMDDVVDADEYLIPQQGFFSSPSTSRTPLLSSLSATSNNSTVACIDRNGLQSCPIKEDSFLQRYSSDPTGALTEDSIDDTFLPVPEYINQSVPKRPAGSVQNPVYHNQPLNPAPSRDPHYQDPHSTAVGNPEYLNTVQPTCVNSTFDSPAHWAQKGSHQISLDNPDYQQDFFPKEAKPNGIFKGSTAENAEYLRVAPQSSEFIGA

CC(C)(C)c1cc(C(=O)O)c(NC(=O)Nc2ccc3[nH]ncc3c2)s1
inhibition [1]: 10% | inhibition [2]: 10% | IC50 [3]: 52 nM | inhibition [4]: 10% | inhibition [5]: 10% | inhibition [6]: 10% | inhibition [7]: 0% | inhibition [8]: 0% | inhibition [9]: 40% | inhibition [10]: 0% | inhibition [11]: 10% | half-life at 1 µM [12]: > 2 h | inhibition [13]: 0% | inhibition [14]: 0% | inhibition [15]: 0% | inhibition [16]: 10% | inhibition [17]: 10% | inhibition [18]: 20% | inhibition [19]: 0% | inhibition [20]: 10% | inhibition [21]: 20% | inhibition [22]: 0% | inhibition [23]: 0% | inhibition [24]: 30% | inhibition [25]: 10% | inhibition [26]: 10% | inhibition [27]: 0% | inhibition [28]: 10% | inhibition [29]: 0% | inhibition [30]: 10% | inhibition at 3 µM (CYP2C9): 55% | inhibition at 3 µM (CYP3A4): 0% | inhibition [31]: 10% | inhibition [32]: 10% | inhibition [33]: 20% | inhibition [34]: 10% | inhibition [35]: 10% | inhibition [36]: 10% | inhibition at 3 µM (CYP2D6): 0% | solubility kinetic [37]: 143 µg/mL (≈ 399 µM) | inhibition [38]: 20% | inhibition [39]: 20% | inhibition [40]: 10% | inhibition [41]: 0% | inhibition [42]: 0% | inhibition [43]: 0% | inhibition [44]: 0% | inhibition [45]: 10% | inhibition [46]: 10% | inhibition [47]: 10% | inhibition [48]: 10% | inhibition [49]: 10% | inhibition [50]: 20% | inhibition [51]: 10%

— ChEMBL document CHEMBL1641460, “Potent and selective thiophene urea-templated inhibitors of S6K” (Bioorg Med Chem Lett, 2011)
